# Measurements taken from ChEMBL document CHEMBL4477197, “Antitumor Activity of Spicatoside A by Modulation of Autophagy and Apoptosis in Human Colorectal Cancer Cells” (J Nat Prod, 2016).
# Activity calls are given as the source filed them. The rule behind the calls is not given here.
# Experiments:
# HCT-116 [1] = test: Cell cycle arrest in human HCT116 cells assessed as accumulation at subG1 phase at 20 uM after 48 hrs by propidium iodide staining based flow cytometry; assay type: functional
# HCT-116 [2] = test: Induction of apoptosis in human HCT116 cells assessed as caspase 8 cleavage at 30 uM upto 48 hrs by Western blot analysis; assay type: functional, cell-based
# Procedure, shortened: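 Time course: HCT116 cells were exposed to 30 μM compound for 6, 12, 24, 36 and 48 h. LC3-II, beclin 1, cleaved caspase-8 and cleaved PARP were measured by Western blot (SDS-PAGE, PVDF, ECL) with β-actin as internal standard.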
# HCT-116 [3] = test: Induction of apoptosis in human HCT116 cells assessed as activation of caspase 8 at 10 to 30 uM after 48 hrs by Western blot analysis; assay type: functional, cell-based
# Procedure, shortened: (§1)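 HCT116 cells were treated with the indicated concentrations for 48 h. Lysates were prepared in SDS sample buffer and 10–30 μg protein was separated by SDS-PAGE, blotted to PVDF and blocked in 5% BSA. Cleaved caspase-8, -9, -3 and PARP were detected by ECL.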
# [4] = target: MAP kinase p38 (Homo sapiens) (UniProt O15264+Q15759+Q16539+P53778); test: Induction of p38 phosphorylation in human HCT116 cells after 24 hrs by Western blot analysis; assay type: cell-based
# HCT-116 [5] = test: Induction of apoptosis in human HCT116 cells assessed as activation of caspase 9 at 10 to 30 uM after 48 hrs by Western blot analysis; assay type: functional, cell-based; procedure, shortened: as §1
# HCT-116 [6] = test: Induction of autophagy in human HCT116 cells assessed as downregulation of p62 expression at 10 to 30 uM after 24 hrs by Western blot analysis; assay type: functional, cell-based
# Procedure, shortened: (§2)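 HCT116 cells were cultured 24 h with the indicated concentrations. Lysates were made in SDS buffer with NaF and orthovanadate and quantified by BCA; 10–30 μg protein was separated by 6–15% SDS-PAGE and transferred to PVDF. After 5% BSA blocking, blots were probed for LC3-II, beclin 1, p62, LAMP1 and cathepsin D, with ECL detection.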
# HCT-116 [7] = test: Induction of apoptosis in human HCT116 cells assessed as activation of caspase 3 at 10 to 30 uM after 48 hrs by Western blot analysis; assay type: functional, cell-based; procedure, shortened: as §1
# HCT-116 [8] = test: Induction of autophagy in human HCT116 cells assessed as increase in LAMP1 expression at 30 uM at 24 hrs by Western blot analysis; assay type: functional, cell-based
# HCT-116 [9] = test: Antitumor activity against human HCT116 cells xenografted in BALB/c-nu mouse assessed as inhibition of tumor weight at 2.5 mg/kg, ip administered three times per week for 28 days measured post dosing relative to control; assay type: functional; conditions: HCT-116, ip, 672 h
# Procedure, shortened: (§3)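 Nude mice bearing subcutaneous HCT116 flank tumors (2 × 10^6 cells) were randomized at ~200 mm3, five per group. Dosing was 2.5 or 5 mg/kg ip in saline/0.5% Tween 80, three times weekly for 28 days, with vehicle controls. Tumors were excised on day 28 and weighed; inhibition was expressed against the vehicle group.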
# HCT-116 [10] = test: Induction of autophagy in human HCT116 cells assessed as upregulation of cathepsin D expression at 10 to 30 uM after 24 hrs by Western blot analysis; assay type: functional, cell-based; procedure, shortened: as §2
# HCT-116 [11] = test: Induction of apoptosis in human HCT116 cells assessed as increase in cytochrome c levels in cytosol after 48 hrs by Western blot analysis; assay type: functional, cell-based
# HCT-116 [12] = test: Induction of autophagy in human HCT116 cells assessed as accumulation of LC3-2 at 30 uM after 24 hrs in presence of autophagy inhibitor 3-MA by Western blot analysis; assay type: functional, cell-based
# Procedure, shortened: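 HCT116 cells were pretreated 1 h with 2 mM 3-MA, then given 30 μM compound for a further 24 h. Whole-cell lysates were immunoblotted for LC3-II and cleaved PARP, with β-actin as loading standard and ECL detection. Blots are representative of three separate determinations.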
# HCT-116 [13] = test: Antitumor activity against human HCT116 cells xenografted in BALB/c-nu mouse assessed as inhibition of tumor weight at 5 mg/kg, ip administered three times per week for 28 days measured post dosing relative to control; assay type: functional; conditions: HCT-116, ip, 672 h; procedure, shortened: as §3
# HCT-116 [14] = test: Induction of apoptosis in human HCT116 cells assessed as cell rounding after 48 hrs; assay type: functional, cell-based
# HCT-116 [15] = test: Antitumor activity against human HCT116 cells xenografted in BALB/c-nu mouse assessed as inhibition of tumor volume at 5 mg/kg, ip administered three times per week for 28 days measured every 3 to 4 days of dosing relative to control; assay type: functional; conditions: HCT-116, ip
# Procedure, shortened: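 HCT116 cells (2 × 106 in 200 μL medium) injected subcutaneously into the right flank of nude mice; at ~200 mm3, mice randomized into groups of five. Compound at 2.5 or 5 mg/kg, dissolved in normal saline with 0.5% Tween 80, given ip three times weekly for 28 days; vehicle controls got equal volume. Tumor volume measured by caliper every 3–4 days.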
# [16] = Inhibition of PI3K/Akt/mTOR in human HCT116 cells assessed as suppression of mTOR phosphorylation at Ser2448 at 10 to 30 uM after 24 hrs by Western blot analysis; assay type: cell-based
# Procedure, shortened: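 HCT116 cells (RPMI 1640, 10% FBS, 37 °C, 5% CO2) exposed to the compound for 24 h, then lysed in 2× SDS sample buffer with NaF and orthovanadate and boiled. BCA-normalised protein (10−30 μg) run on 6−15% SDS-PAGE and blotted to PVDF. Blocked in 5% BSA/PBS-Tween, probed for PI3K, PTEN, Akt and mTOR, and detected by ECL. Blots are representative of three determinations.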
# HCT-116 [17] = test: Antiproliferative activity against human HCT116 cells after 24 to 72 hrs by SRB assay; assay type: functional, cell-based
# Procedure, shortened: (§4)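 Cells from ATCC were grown at 37 °C in 5% CO2, in RPMI 1640 (A549, HCT116, SNU-638) or DMEM (MDA-MB-231, SK-HEP-1, MRC5) with 10% FBS. They were seeded at 6 × 10^3 cells/well for 24 h, then exposed for 72 h. Cells were TCA-fixed, stained with 0.4% SRB, and read at 515 nm against day-zero plates. IC50 came from nonlinear regression, as means ± SD.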
# HCT-116 [18] = test: Induction of autophagy in human HCT116 cells assessed as accumulation of beclin 1 after 24 hrs by Western blot analysis; assay type: functional, cell-based; procedure, shortened: as §2
# SK-HEP1 = test: Antiproliferative activity against human SKHEP1 cells after 24 to 72 hrs by SRB assay; assay type: functional, cell-based; procedure, shortened: as §4
# HCT-116 [19] = test: Induction of autophagy in human HCT116 cells assessed as accumulation of LC3-2 after 24 hrs by Western blot analysis; assay type: functional, cell-based; procedure, shortened: as §2
structure (smiles),measurement,setting,value
C[C@H]1CC[C@@]2(OC1)O[C@H]1C[C@H]3[C@@H]4CC=C5C[C@@H](O)C[C@@H](O[C@@H]6O[C@H](C)[C@H](O)[C@H](O[C@@H]7OC[C@@H](O)[C@H](O)[C@H]7O)[C@H]6O[C@@H]6O[C@H](CO)[C@@H](O)[C@H](O)[C@H]6O)[C@]5(C)[C@H]4CC[C@]3(C)[C@H]1[C@@H]2C,Activity,HCT-116 [1],12.56%
same,Activity,HCT-116 [2],Active
same,Activity,HCT-116 [3],Active
same,Activity,[4],Dose-dependent effect
same,Activity,HCT-116 [5],Active
same,Activity,HCT-116 [6],Active
same,Activity,HCT-116 [7],Active
same,Activity,HCT-116 [8],Active
same,inhibition in vivo at 2.5 mg/kg,HCT-116 [9],43%
same,Activity,HCT-116 [10],Active
same,Activity,HCT-116 [11],Dose-dependent effect
same,Activity,HCT-116 [12],inactive
same,inhibition in vivo at 5 mg/kg,HCT-116 [13],56.6%
same,Activity,HCT-116 [14],Active
same,inhibition in vivo at 5 mg/kg,HCT-116 [15],57.5%
same,inhibition,[16],Active
same,IC50,HCT-116 [17],13.8 µM
same,Activity,HCT-116 [18],Dose-dependent effect
same,IC50,SK-HEP1,15.5 µM
same,Activity,HCT-116 [19],Dose-dependent effect
